Results of several laboratories.
Compare with care: the assays were run in different laboratories.
Target: Mitogen-activated protein kinase 15 (MAPK15, Homo sapiens, UniProt Q8TD08)
One construct used (Q8TD08 1-544): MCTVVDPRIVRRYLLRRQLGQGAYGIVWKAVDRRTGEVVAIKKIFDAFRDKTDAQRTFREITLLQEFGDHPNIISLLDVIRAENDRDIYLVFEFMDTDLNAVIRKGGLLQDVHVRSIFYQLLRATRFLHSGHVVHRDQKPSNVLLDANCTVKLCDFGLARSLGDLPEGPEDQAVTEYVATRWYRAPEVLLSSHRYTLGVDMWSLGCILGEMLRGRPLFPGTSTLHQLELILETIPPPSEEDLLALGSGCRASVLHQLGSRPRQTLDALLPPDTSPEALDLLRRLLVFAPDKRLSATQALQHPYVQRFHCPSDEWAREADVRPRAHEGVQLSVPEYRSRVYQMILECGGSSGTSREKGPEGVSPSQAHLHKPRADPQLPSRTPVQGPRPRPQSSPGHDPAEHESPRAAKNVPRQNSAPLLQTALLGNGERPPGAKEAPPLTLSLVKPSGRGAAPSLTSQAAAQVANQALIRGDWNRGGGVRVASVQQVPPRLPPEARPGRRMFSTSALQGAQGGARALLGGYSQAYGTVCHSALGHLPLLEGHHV

| SMILES | test | setting | remaining binding [%] |
| --- | --- | --- | --- |
| COc1ccc2cc(OCC3(C(=O)O)CN(C(=O)c4ccc(F)cc4)C3)ccc2c1 | cell-free assay, competition with immobilised ligand | 1 µM | 74 |
| Cc1cnn2ncc(-c3ccnc(N(C)C)n3)c2c1 | binding | 1 µM | 83 |
| C[C@H](NC(=O)c1cnc2n1[C@](C)(Cc1ccc(C#N)cc1)C(=O)N2c1cc(Cl)c(F)c(Cl)c1)C(=O)NC1(c2ccccn2)CC1 | cell-free assay, competition with immobilised ligand | 1 µM | 100 |
| O=C(NCCCN1CCOCC1)c1ccc(Nc2ncc(Cl)c(-c3ccc(Cl)s3)n2)cc1 | binding, competition with immobilised ligand | 1 µM | 1.2 |
| CCCCN(CCCC)C(=O)CN1C[C@H](c2cc(OC)c3c(c2)OCO3)[C@@H](C(=O)O)[C@@H]1CC(C)(C)CCC | cell-free assay, competition with immobilised ligand | 1 µM | 100 |
| N[C@@H]1CCN(c2nccc(-c3cnn4ncccc34)n2)C1 | binding | 1 µM | 97 |
| CN([C@@H]1CCc2c(CC(=O)O)c3ccccc3n2C1)S(=O)(=O)c1ccc(F)cc1 | cell-free assay, competition with immobilised ligand | 1 µM | 100 |
| CN(c1nccc(-c2cnn3ncccc23)n1)C1CC1 | binding | 1 µM | 85 |
| Cc1cnc(Nc2ccc(C(=O)N3CCC(N4CCCC4)CC3)cc2)nc1-c1cc2ccccc2s1 | binding, competition with immobilised ligand | 1 µM | 33 |
| C[C@@H](c1ccc(-n2cnc3c(N)ncnc32)cc1)N1CCc2nn(C)c(Cc3ccccc3)c2C1=O | binding, competition with immobilised ligand | 0.1 µM | 88 |
| CC1=C(C#N)C(c2ccc3c(c2)c(NC(=O)c2ccccc2C)nn3C)C(C#N)=C(C)N1 | cell-free assay, competition with immobilised ligand | 1 µM | 89 |
| FC(F)(F)Oc1cccc(-c2cnc3ccc(-c4ccncc4)nn23)c1 | cell-free assay, competition with immobilised ligand | 5 µM | 48 |
| O=C(c1ccc(Nc2ncc(Cl)c(-c3cc4ccccc4s3)n2)cc1)N1CCC(N2CCCC2)CC1 | binding, competition with immobilised ligand | 1 µM | 5.4 |
| Nc1ncc2c(n1)-c1c([nH]c3ccc(C#CC4CC4)cc13)CCCC2 | binding, competition with immobilised ligand | 1 µM | 100 |
| Cc1noc([C@H]2C[C@@H](c3ccc(C(F)(F)F)cc3)CN(C(=O)N3CCS(=O)(=O)C3)C2)n1 | cell-free assay, competition with immobilised ligand | 1 µM | 100 |
| O=C(Nc1c[nH]nc1C(=O)NC1CCNCC1)c1cc(F)cc(F)c1 | binding, competition with immobilised ligand | 1 µM | 75 |
| CN(CCCC(F)(F)F)c1nccc(-c2cnn3ncccc23)n1 | binding | 1 µM | 100 |
| COc1cnc(Nc2cccc(S(N)(=O)=O)c2)nc1N1CCN(c2ccccc2)CC1 | binding, competition with immobilised ligand | 1 µM | 100 |
| CN(C)c1nccc(-c2cnc3ncccn23)n1 | binding | 1 µM | 50 |
| c1cncc(-c2cccc(Nc3nccc(NC4CCCCC4)n3)c2)c1 | binding, competition with immobilised ligand | 10 µM | 62 |
| C[C@H]1CCN(c2nccc(-c3cnn4ncccc34)n2)C1 | binding | 1 µM | 74 |
| COc1ncc2cc3ccccc3nc2c1C#N | cell-free assay, competition with immobilised ligand | 5 µM | 91 |
